Measurements as given in ChEMBL document CHEMBL1133709, “Acyclic analogues of deoxyadenosine 3',5'-bisphosphates as P2Y(1) receptor antagonists” (J Med Chem, 2000).
Calls of active or inactive are those of the source. No cut-off for these calls is given here.

How the values were obtained:
[1] = molecular target: P2Y purinoceptor 1 (Meleagris gallopavo) (UniProt P49652); assay: P2Y purinoceptor 1 mediated PLC stimulation in turkey RBC, NE represents no effect
Method in brief: (§1)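 Compound alone added to [3H]inositol-labeled turkey erythrocyte ghosts (~175 μg protein) with 1 μM GTPγS in Hepes pH 7.0 medium, 5 min at 30 °C. Total [3H]inositol phosphates quantified by anion-exchange chromatography. EC50 from four-parameter logistic fit, 3–8 independent curves. Efficacy relative to a maximal 2-MeSADP concentration in the same experiment; NE = no effect at 100 μM.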

[2] = Antagonism of PLC stimulation elicited by 10(nM) 2-Me SADP in turkey RBC; format: functional, Meleagris gallopavo
Meleagris gallopavo [3] = assay: Antagonism of PLC stimulation elicited by 30(nM) 2-Me SADP in turkey RBC; format: functional; design: concentration or dose not given beside the values; details: dose or concentration not given here
Method in brief: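 Turkey erythrocytes labeled 18–24 h with 2-[3H]myo-inositol at 37 °C; ghost membranes with 1 μM GTPγS and test compound combined with 30 nM 2-MeSADP, 5 min at 30 °C, Hepes pH 7.0. [3H]inositol phosphates separated by anion exchange. IC50 for 50% inhibition of agonist response; at least three experiments, different membrane preparations, duplicate or triplicate assays.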

[4] = molecular target: P2Y purinoceptor 1 (Meleagris gallopavo) (UniProt P49652); assay: In vitro agonistic activity was determined for stimulation of PLC at Turkey erythrocyte P2Y purinoceptor 1; format: functional; method in brief: as §1
Meleagris gallopavo [5] = assay: Tested in vitro for effective concentration required for stimulation of phospholipase C (PLC) against [3H]inositol labeled Turkey Erythrocyte P2Y purinoceptor 1; format: functional; method in brief: as §1

Chain of P2Y purinoceptor 1 (Meleagris gallopavo) (P49652 whole entry): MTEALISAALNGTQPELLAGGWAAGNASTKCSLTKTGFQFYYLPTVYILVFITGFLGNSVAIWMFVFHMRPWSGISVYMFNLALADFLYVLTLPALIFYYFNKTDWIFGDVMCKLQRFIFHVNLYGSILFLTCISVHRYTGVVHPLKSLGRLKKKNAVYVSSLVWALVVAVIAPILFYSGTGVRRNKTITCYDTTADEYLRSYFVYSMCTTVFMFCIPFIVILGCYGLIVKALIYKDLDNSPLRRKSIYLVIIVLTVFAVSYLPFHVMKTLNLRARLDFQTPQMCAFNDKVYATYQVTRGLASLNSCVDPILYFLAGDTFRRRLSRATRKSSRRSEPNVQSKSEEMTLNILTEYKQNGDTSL

Compound | PLC stimulation [1] | IC50 [2] [µM] | Increase [4] [%] | EC50 (Meleagris gallopavo [5]) [µM] | inhibition (Meleagris gallopavo [3]) [%]
CNc1ncnc2c1ncn2CCCCC(COP(=O)(O)O)COP(=O)(O)O | inactive | > 50 |  |  | 65
CNc1ncnc2c1ncn2C/C=C\CC(COP(=O)(O)O)COP(=O)(O)O (stereo in doubt; 16) [listing 1 of 2 here] |  | 100 |  |  | 
CNc1nc(Cl)nc2c1ncn2CC(=O)Nc1cc(CP(=O)(O)O)cc(CP(=O)(O)O)c1 | inactive | 15.5 |  |  | 94
CNc1nc(Cl)nc2c1ncn2CC(=O)N(CCOP(=O)(O)O)CCOP(=O)(O)O | inactive | 14 |  |  | 89
CNc1ncnc2c1ncn2C/C=C\CC(COP(=O)(O)O)COP(=O)(O)O (stereo in doubt; 15) [listing 1 of 2 here] |  | > 50 |  |  | 
CNc1ncnc2c1ncn2CCCCCC(COP(=O)(O)O)COP(=O)(O)O | inactive | 100 |  |  | 56
CNc1ncnc2c1ncn2CCCC(COP(=O)(O)O)COP(=O)(O)O | inactive | > 30 |  |  | 68
CNc1ncnc2c1ncn2C/C=C\CC(COP(=O)(O)O)COP(=O)(O)O (stereo in doubt; 15) [listing 2 of 2 here] | inactive |  |  |  | 77
Nc1ncnc2c1ncn2CCC(COP(=O)(O)O)COP(=O)(O)O | inactive | > 50 |  |  | 63
Nc1nc(Cl)nc2c1ncn2CCC(COP(=O)(O)O)COP(=O)(O)O | inactive | 7.57 |  |  | 94
Nc1ncnc2c1ncn2[C@H]1C[C@H](OP(=O)(O)O)[C@@H](COP(=O)(O)O)O1 |  | 5.76 |  | 6.29 | 87
CNc1ncnc2c1ncn2C/C=C\CC(COP(=O)(O)O)COP(=O)(O)O (stereo in doubt; 16) [listing 2 of 2 here] | inactive |  |  |  | 54
CNc1ncnc2c1ncn2[C@H]1C[C@H](OP(=O)(O)O)[C@@H](COP(=O)(O)O)O1 | inactive |  |  |  | 

Continued, in another order:

PLC stimulation [1] | IC50 [2] [µM] | Increase [4] [%] | EC50 (Meleagris gallopavo [5]) [µM] | Compound | inhibition (Meleagris gallopavo [3]) [%]
inactive | 1.6 |  |  | CNc1ncnc2c1ncn2CCC(COP(=O)(O)O)COP(=O)(O)O | 100
inactive | 0.206 |  |  | CNc1nc(Cl)nc2c1ncn2[C@H]1C[C@H](OP(=O)(O)O)[C@@H](COP(=O)(O)O)O1 | 95
 | 2.53 | 27 | 7.21 | Nc1ncnc2c1ncn2[C@@H]1C[C@H](COP(=O)(O)O)[C@H](OP(=O)(O)O)C1 | 73
inactive | 0.84 |  |  | CNc1nc(Cl)nc2c1ncn2CCC(COP(=O)(O)O)COP(=O)(O)O | 99
inactive | 0.331 |  |  | CNc1ncnc2c1ncn2[C@@H]1C[C@H](COP(=O)(O)O)[C@H](OP(=O)(O)O)C1 | 99
inactive | 0.206 |  |  | CNc1nc(Cl)nc2c1ncn2[C@@H]1C[C@H](COP(=O)(O)O)[C@H](OP(=O)(O)O)C1 | 95
